Measured values gathered from unrelated publications.
Compare with care: the assays were run in different laboratories.
Target: Mitogen-activated protein kinase kinase kinase 14 (MAP3K14, Homo sapiens, UniProt Q99558)

SMILES	read-out	action	method	tested at	measurement	result
Cn1cncc1[C@](O)(COc1ccc(C#N)cc1-c1ccc(OC(F)(F)F)cc1)c1ccc(C#N)cc1	cell-free assay		competition with immobilised ligand	1 µM	remaining binding	88%
CC(C)(C)c1cc(C=C(C#N)C#N)cc(Br)c1O	enzyme activity	inhibitor		0.5 µM	remaining activity	97.3%
Cn1cc(-c2cc(F)cc(N3CCn4c(cc5c4CCCC5)C3=O)c2CO)cc(Nc2ccc(N3CCN(C4COC4)CC3)cn2)c1=O	enzyme activity	inhibitor		0.1 µM	inhibition	6%
Nc1ncc(-c2nc(N3CCOCC3)nc(N3CCOCC3)n2)c(C(F)F)n1	binding		competition with immobilised ligand	10 µM	remaining binding	70%
COc1ncccc1-c1cnn2ccc(N3CCN(C(=O)OC(C)C)CC3)nc12	binding		competition with immobilised ligand	1 µM	remaining binding	100%
Cn1cc(-c2cccc(N3CCc4c(sc5c4CC(C)(C)C5)C3=O)c2CO)cc(Nc2ccncn2)c1=O	enzyme activity	inhibitor		1 µM	inhibition	-3%
N#CC1(c2ccccn2)CCN(Cc2cc(C(=O)O)c(=O)n3ccccc23)CC1	cell-free assay		competition with immobilised ligand	1 µM	remaining binding	73%
O=c1[nH]c2ccccc2n1C1CCN(Cc2ccc(-c3[nH]c4cc5ncnc5cc4nc3-c3ccccc3)cc2)CC1	cell-free assay			0.5 µM	remaining signal	96.8%
